The values that follow come from ChEMBL document CHEMBL1157746, “Function-oriented synthesis of simplified caprazamycins: discovery of oxazolidine-containing uridine derivatives as antibacterial agents against drug-resistant bacteria” (J Med Chem, 2010).

For orientation: IC50 means the concentration that gives 50% inhibition. A higher IC50 goes with weaker potency in that assay. The MIC is the smallest concentration in the dilution series that meets the test's criterion for growth inhibition. A higher MIC goes with a less susceptible organism.

Assay [1] deals with T1, Phospho-N-acetylmuramoyl-pentapeptide-transferase (Bacillus subtilis (strain 168), UniProt Q03521).
T1 sequence (Q03521 whole entry): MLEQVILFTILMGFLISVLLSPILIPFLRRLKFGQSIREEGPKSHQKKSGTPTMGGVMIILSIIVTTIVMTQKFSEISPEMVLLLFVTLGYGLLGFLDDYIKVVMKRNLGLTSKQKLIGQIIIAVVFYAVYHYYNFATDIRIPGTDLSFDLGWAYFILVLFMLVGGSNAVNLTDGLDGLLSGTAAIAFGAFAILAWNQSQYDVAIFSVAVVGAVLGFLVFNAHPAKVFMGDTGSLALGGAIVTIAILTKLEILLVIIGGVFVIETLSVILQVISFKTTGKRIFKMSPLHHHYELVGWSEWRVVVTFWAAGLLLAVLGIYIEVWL
Kind of assay: Inhibition of Bacillus subtilis MraY after 30 mins using UDP-MurNAc-pentapeptide as substrate.

The test system of assay [2] is Staphylococcus aureus. As to the kind of experiment: Antibacterial activity against methicillin-sensitive Staphylococcus aureus ATCC 29213 after 20 hrs by two fold microdilution broth method. It counts as functional. The note with it: ATCC 29213, 20 h. Put shortly: (§1)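 NCCLS-recommended broth microdilution in cation-adjusted Mueller-Hinton broth; serial 2-fold compound dilutions; each well inoculated with 5×10⁴ CFU in 0.1 mL; incubated 35 °C for 20 h, then MIC (μg/mL) scored.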
For orientation: Dilution methods test growth across graded concentrations, often in twofold steps.

The subject of assay [3] is Staphylococcus aureus. Kind of assay: Antibacterial activity against methicillin-resistant Staphylococcus aureus SR-3637 clinical isolate after 20 hrs by two fold microdilution broth method. It counts as functional. Conditions: SR3637, 20 h. Summed up:
(§2)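 NCCLS broth microdilution in cation-adjusted Mueller-Hinton broth. Serial 2-fold compound dilutions, inoculum 5×10⁴ CFU per well in 0.1 mL. Plates incubated at 35 °C for 20 h, then MIC (μg/mL) scored. Strains are clinical isolates from Japanese hospitals: MRSA SR3637, VanA E. faecalis SR7914, VanA E. faecium SR7917.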

Assay [4] relates to Enterococcus faecalis. Kind of assay: Antibacterial activity against Enterococcus faecalis ATCC 29212 after 20 hrs by two fold microdilution broth method. It counts as functional. The note with it: ATCC 29212, 20 h. Put shortly: as §1
In assay [5] the test system is Enterococcus faecalis. Kind of assay: Antibacterial activity against vancomycin-resistant Enterococcus faecalis SR-7914 clinical isolate after 20 hrs by two fold microdilution broth method. It counts as functional. The note with it: SR7914, 20 h. Summed up:
as §2

Assay [6] deals with Enterococcus faecium. As to the kind of experiment: Antibacterial activity against Enterococcus faecium ATCC 19434 after 20 hrs by two fold microdilution broth method. It counts as functional. Conditions: ATCC 19434, 20 h. Summed up: as §1
Assay [7] relates to Enterococcus faecium. As to the kind of experiment: Antibacterial activity against vancomycin-resistant Enterococcus faecium SR-7917 clinical isolate after 20 hrs by two fold microdilution broth method. It counts as functional. Conditions: SR7917, 20 h. Summed up:
as §2

In brackets after ≈: the same amount, converted by molar mass.

As to `CCCCCCCCc1ccc(NC(=O)[C@@H](N)[C@H](O[C@@H]2O[C@H](CN)[C@@H](O)[C@H]2O)[C@H]2O[C@@H](n3ccc(=O)[nH]c3=O)[C@H](O)[C@@H]2O)cc1.O=C(O)C(F)(F)F`, the IC50 in assay [1] came out at 46 µM. The MIC in assay [2] was 64 µg/mL; in assay [3] it was 64 µg/mL; in assay [4] it was 16 µg/mL; in assay [5], 64 µg/mL; in assay [6] it was 32 µg/mL; in assay [7] it was 32 µg/mL.
Compound `CCCCCCCCCCCCNC(=O)[C@@H](N)[C@H](O[C@@H]1O[C@H](CN)[C@@H](O)[C@H]1O)[C@H]1O[C@@H](n2ccc(=O)[nH]c2=O)[C@H](O)[C@@H]1O.O=C(O)C(F)(F)F` showed an IC50 in assay [1] of 18 µM. Besides, the MIC in assay [2] is 64 µg/mL; in assay [3], 64 µg/mL; in assay [4], 16 µg/mL; in assay [5], 32 µg/mL; in assay [6], 16 µg/mL; in assay [7] it was 16 µg/mL.
Turning to `CCCCCCCCCCCC(=O)N[C@H](C(=O)O)[C@H](O[C@@H]1O[C@H](CN)[C@@H](O)[C@H]1O)[C@H]1O[C@@H](n2ccc(=O)[nH]c2=O)[C@H](O)[C@@H]1O.O=C(O)C(F)(F)F`, in assay [1], the midpoint of inhibition, the IC50, lay at 63 µM. Besides, the MIC in assay [2], in assay [3], in assay [4], in assay [5], in assay [6] and in assay [7] was greater than 64 µg/mL each time.
On to `CCCCCCCCc1ccc(C(=O)N[C@H](C(=O)O)[C@H](O[C@@H]2O[C@H](CN)[C@@H](O)[C@H]2O)[C@H]2O[C@@H](n3ccc(=O)[nH]c3=O)[C@H](O)[C@@H]2O)cc1.O=C(O)C(F)(F)F`, for which 256 µM corresponded to half-maximal inhibition in assay [1] (IC50). The MIC is greater than 64 µg/mL in assay [2]; greater than 64 µg/mL in assay [3]; 64 µg/mL in assay [4]; greater than 64 µg/mL in assay [5]; greater than 64 µg/mL in assay [6]; greater than 64 µg/mL in assay [7].
In turn, `CCCCCCCCCCCCNC(=O)N[C@H](C(=O)O)[C@H](O[C@@H]1O[C@H](CN)[C@@H](O)[C@H]1O)[C@H]1O[C@@H](n2ccc(=O)[nH]c2=O)[C@H](O)[C@@H]1O.O=C(O)C(F)(F)F` gave an IC50 in assay [1] of 36 µM. The MIC in assay [2] was greater than 64 µg/mL; in assay [3] it was greater than 64 µg/mL; in assay [4], 64 µg/mL; in assay [5] it was 64 µg/mL; in assay [6], greater than 64 µg/mL; in assay [7], greater than 64 µg/mL.
As to `CCCCCCCCc1ccc(NC(=O)N[C@H](C(=O)O)[C@H](O[C@@H]2O[C@H](CN)[C@@H](O)[C@H]2O)[C@@H]2O[C@@H](n3ccc(=O)[nH]c3=O)[C@H](O)[C@@H]2O)cc1.O=C(O)C(F)(F)F`, the IC50 in assay [1] stood at 75 µM. In addition, the MIC in assay [2] was greater than 64 µg/mL; in assay [3] it was greater than 64 µg/mL; in assay [4], 64 µg/mL; in assay [5], 64 µg/mL; in assay [6], greater than 64 µg/mL; in assay [7], greater than 64 µg/mL.
For the compound `CCCCCCCCCCCCCCCC(=O)N1[C@H](C(=O)O)[C@@H]([C@H]2O[C@@H](n3ccc(=O)[nH]c3=O)[C@H](O)[C@@H]2O)O[C@@H]1CN`, half-maximal inhibition in assay [1] (IC50) required 740 µM. In addition, the MIC in assay [2], in assay [3], in assay [4], in assay [5], in assay [6] and in assay [7] was greater than 64 µg/mL throughout.
Compound `CCCCCCCCCCCCCCCC(=O)N1[C@H](C(=O)O)[C@@H]([C@H]2O[C@@H](n3ccc(=O)[nH]c3=O)[C@H](O)[C@@H]2O)O[C@@H]1CCN` came in with an IC50 in assay [1] of 451 µM. In addition, the MIC in assay [2], in assay [3], in assay [4], in assay [5], in assay [6] and in assay [7] was greater than 64 µg/mL in each case.
As to `CCCCCCCCCCCCCCCC(=O)N1[C@H](C(=O)O)[C@@H]([C@H]2O[C@@H](n3ccc(=O)[nH]c3=O)[C@H](O)[C@@H]2O)O[C@@H]1CCCN`, the IC50 in assay [1] was found to be 360 µM. The MIC in assay [2], in assay [3], in assay [4], in assay [5], in assay [6] and in assay [7] was greater than 64 µg/mL throughout.
As to `CCCCCCCCCCCCCCCC(=O)N1[C@H](C(=O)OC)[C@@H]([C@H]2O[C@@H](n3ccc(=O)[nH]c3=O)[C@H](O)[C@@H]2O)O[C@@H]1CN.Cl`, in assay [1], the IC50 worked out at 980 µM. Besides, the MIC was greater than 64 µg/mL in assay [2]; 13 µg/mL in assay [3]; 32 µg/mL in assay [4]; 64 µg/mL in assay [5]; 32 µg/mL in assay [6]; 16 µg/mL in assay [7].
For the compound `CCCCCCCCCCCCCCCC(=O)N1[C@H](C(=O)OC(C)(C)C)[C@@H]([C@H]2O[C@@H](n3ccc(=O)[nH]c3=O)[C@H](O)[C@@H]2O)O[C@@H]1CN`, the MIC amounted to 8 µg/mL (≈ 12.3 µM) in assay [2]; 16 µg/mL (≈ 24.5 µM) in assay [3]; 4 µg/mL (≈ 6.13 µM) in assay [4]; 2 µg/mL (≈ 3.06 µM) in assay [5]; 4 µg/mL (≈ 6.13 µM) in assay [6]; 4 µg/mL (≈ 6.13 µM) in assay [7].
As to `CCCCCCCCCCCCCCCC(=O)N1[C@H](C(=O)OC(C)(C)C)[C@@H]([C@H]2O[C@@H](n3ccc(=O)[nH]c3=O)[C@H](O)[C@@H]2O)O[C@@H]1CCN`, the MIC came to 8 µg/mL (≈ 12 µM) in assay [2]; 16 µg/mL (≈ 24 µM) in assay [3]; 2 µg/mL (≈ 3 µM) in assay [4]; 2 µg/mL (≈ 3 µM) in assay [5]; 2 µg/mL (≈ 3 µM) in assay [6]; 8 µg/mL (≈ 12 µM) in assay [7].
In the case of `CCCCCCCCCCCCCCCCNC(=O)[C@@H]1[C@@H]([C@H]2O[C@@H](n3ccc(=O)[nH]c3=O)[C@H](O)[C@@H]2O)O[C@H](CN)N1C(C)=O.Cl`, the MIC in assay [2] stood at 16 µg/mL; in assay [3] it was 32 µg/mL; in assay [4], 32 µg/mL; in assay [5], 16 µg/mL; in assay [6], 16 µg/mL; in assay [7], 16 µg/mL.
`CCCCCCCCCCCCCCCCNC(=O)[C@@H]1[C@@H]([C@H]2O[C@@H](n3ccc(=O)[nH]c3=O)[C@H](O)[C@@H]2O)O[C@H](CCN)N1C(C)=O.Cl`: the MIC in assay [2], in assay [3], in assay [4], in assay [5], in assay [6] and in assay [7] was 16 µg/mL each time.
Consider `CCCCCCCCCCCCCCCCNC(=O)[C@@H]1[C@@H]([C@H]2O[C@@H](n3ccc(=O)[nH]c3=O)[C@H](O)[C@@H]2O)O[C@H](CCCN)N1C(C)=O.Cl`, for which the MIC in assay [2] was determined as 16 µg/mL; in assay [3], 32 µg/mL; in assay [4] it was 16 µg/mL; in assay [5] it was 16 µg/mL; in assay [6] it was 16 µg/mL; in assay [7], 16 µg/mL.
As for `CCCCCCCCCCCCCCCC(=O)N1[C@H](C(=O)OC)[C@@H]([C@H]2O[C@@H](n3ccc(=O)[nH]c3=O)[C@H](O)[C@@H]2O)O[C@@H]1CCN=[N+]=[N-]`, the MIC in assay [2] was greater than 64 µg/mL; in assay [3], greater than 64 µg/mL; in assay [4], 16 µg/mL (≈ 24.6 µM); in assay [5], greater than 64 µg/mL; in assay [6], 64 µg/mL (≈ 98.3 µM); in assay [7], 64 µg/mL (≈ 98.3 µM).
Regarding `CCCCCCCCCCCCCCCC(=O)N1[C@H](C(=O)OC)[C@@H]([C@H]2O[C@@H](n3ccc(=O)[nH]c3=O)[C@H](O)[C@@H]2O)O[C@@H]1CCCN=[N+]=[N-]`, the MIC in assay [2] is greater than 64 µg/mL; in assay [3] it was greater than 64 µg/mL; in assay [4] it was 32 µg/mL (≈ 48.1 µM); in assay [5] it was greater than 64 µg/mL; in assay [6] it was greater than 64 µg/mL; in assay [7], 64 µg/mL (≈ 96.3 µM).
As to `CCCCCCCCCCCCCCCC(=O)O[C@H]1CN[C@@H]([C@H](O[C@@H]2O[C@H](CN)[C@@H](O)[C@H]2O)[C@H]2O[C@@H](n3ccc(=O)[nH]c3=O)[C@H](O)[C@@H]2O)C(=O)N(C)[C@@H]1C(=O)O` [DESMETHYLPALMITOYLCAPRAZOL], the MIC in assay [2] stood at 0.5 µg/mL (≈ 0.625 µM); in assay [3], 0.5 µg/mL (≈ 0.625 µM); in assay [4], 0.5 µg/mL (≈ 0.625 µM); in assay [5], 2 µg/mL (≈ 2.5 µM); in assay [6], 1 µg/mL (≈ 1.25 µM); in assay [7], 1 µg/mL (≈ 1.25 µM).
Turning to `CN[C@H](CC(C)C)C(=O)N[C@H]1C(=O)N[C@@H](CC(N)=O)C(=O)N[C@H]2C(=O)N[C@H]3C(=O)N[C@H](C(=O)N[C@H](C(=O)O)c4cc(O)cc(O)c4-c4cc3ccc4O)[C@H](O)c3ccc(c(Cl)c3)Oc3cc2cc(c3O[C@@H]2O[C@H](CO)[C@@H](O)[C@H](O)[C@H]2O[C@H]2C[C@](C)(N)[C@H](O)[C@H](C)O2)Oc2ccc(cc2Cl)[C@H]1O` [VANCOMYCIN], the MIC in assay [4] is 1 µg/mL (≈ 0.69 µM); in assay [5], greater than 64 µg/mL; in assay [6], greater than 64 µg/mL; in assay [7], greater than 64 µg/mL.
